Assay outcomes: PubChem, several laboratories
Measles CPE = protection of cells from measles virus | Measles virus-infected cells, CPE protection, absorbance | protection (pct of control), % at 4 µM | actives 1.5% (n = 140,000); in the data active = protection mostly above about 24%, no sharp cut-off; inactive = mostly below about 26%
Yeast lifespan up = yeast lifespan extension; inhibition of the nicotinamide effect, % at 10 µM; S. cerevisiae growth with nicotinamide, OD615; deaD strain in restrictive glucose medium; actives 0.68% (n = 130,000);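 active = inhibition above a set limit, placed 3 SD over the median of all compounds, cut at about 26% in these data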
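System: DeaD-strain S. cerevisiae / Buffer or medium: CSMM-D, restrictive glucose (dextrose) synthetic minimal medium / Probe or stimulus: nicotinamide, 1.5 mM, co-present with compound / Compound: one concentration, 10 µM, DMSO 0.25% / Incubation: 48 h compound exposure at 30 °C, humidified / Technique: optical density (absorbance) at 615 nm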
RAM inhibit = blocks the yeast RAM network. actives 1.8% (n = 190,000). AID 868. S. cerevisiae dse1pr::URA3 reporter, 5-FOA growth OD615, 2 d; analog-sensitive cbk1-as2 kinase mutant strain. inhibition, % at 50 µM;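 active = inhibition above a set limit, 3 SD over mean compound inhibition, cut at about 8.4% in these data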;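 also: inhibition rescues growth on 5-FOA so higher OD means more RAM inhibition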
BB579 growth dn = yeast BB579 growth reduction in restrictive medium; S. cerevisiae BB579 growth, OD615, 48 h; inhibition, % at 10 µM; actives 0.51% (n = 140,000); AID 804;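 active = inhibition above a set limit, 3 SD over the mean compound inhibition, cut at about 44% in these data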
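controls = amphotericin B 10 µg/mL, positive | assay system = DeaD yeast strain BB579 | schedule = 48 h compound exposure at 30 °C after 4 h preincubation | detection = OD615 turbidity measurement | medium = restrictive CSMM-D medium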
Hits are given with their value; 0 = inactive; - = no result shown; + = active, no number. Hits are enriched below; roughly 3.8% of the tested compounds scored in any of these assays.

SMILES | Measles CPE | Yeast lifespan up | RAM inhibit | BB579 growth dn
Cc1noc(C)c1COC(=O)CCN1c2ccccc2Sc2ccccc21 | 0 | 0 | 10 | 0
CC(/C=C/c1ccc2c(c1)OCO2)=N/NC(=O)c1ccc(C)nc1 | 0 | 0 | 0 | 0
CCOc1ccc(/C=N/OCC(=O)Nc2ccc(OCc3ccccc3)cc2)cc1OC | 0 | 0 | 11.3 | 0
CC(=O)N1CC2([N+](=O)[O-])CN(C(C)=O)CC([N+](=O)[O-])(C1)C2(C)C | - | - | 0 | -
CCCCn1c(-c2sccc2C)n[nH]c1=S | - | - | 0 | -
c1ccc(NCc2nc3ccccc3n2CCOc2ccccc2)cc1 | 0 | 41 | 0 | 0
CCOC(=O)c1nnn(-c2nonc2-n2cccc2)c1CCl | 0 | 55 | 0 | 0
CC(OC(=O)CCCN1C(=O)c2ccccc2C1=O)C(=O)Nc1ncc(Cl)cc1Cl (stereo not drawn) | 0 | 30 | 0 | 0
Cc1sc(N/N=C/c2cccnc2)nc1-c1ccccc1 | 82.9 | 0 | 0 | 0
COc1ccccc1OCCn1cc(C(=O)c2ccco2)c2ccccc21 | 0 | 0 | 8.8 | 0
Cc1sc2nc(C3CC3)nc(SCC(=O)N3CCc4ccccc4C3)c2c1C | 0 | 0 | 0 | 0
CCOC(=O)Nc1cccc(OCC(=O)Nc2ccccc2OCC)c1 | 0 | 0 | 9.6 | 0
C=CCn1c(SCc2cc(=O)n3ccsc3n2)nc2cc(Cl)ccc2c1=O | - | - | 0 | -
COc1ccc(Sc2nc(-c3ccccc3)ncc2C(=O)O)cc1 | - | - | 0 | -
O=C(c1ccc(Cl)cc1)C(Cn1cncn1)C(Sc1ccccc1)c1ccccc1 (stereo not drawn) | 0 | 0 | 9.8 | 0
COc1ccccc1C(=O)NCC1(c2ccccc2)CCCC1 | - | - | 0 | -
CC1=C(C(=O)OCc2ccccc2)C(c2ccc(-c3ccccc3)cc2)NC(=O)N1CCCCCC(=O)O (stereo not drawn) | 0 | 0 | 11 | 0
Nc1c(Cl)ncnc1N/N=C/c1ccccn1 | 0 | 0 | 0 | 96
COc1ccc(C(=O)/C(=C/c2cccs2)c2nc3ccccc3o2)cc1 | 0 | 0 | 0 | 0
O=C(c1ccc(Cl)cc1)n1c(NCc2ccccc2)n[nH]c1=S | - | - | 0 | -
O=C(OCc1ccc(C(=O)c2ccccc2)cc1)c1cccc(-c2nnc(-c3ccccc3)o2)c1 | 0 | 0 | 0 | 0
CC(=O)Nc1ccc(S(=O)(=O)Nc2cccc(-c3nc4ccccc4o3)c2)cc1 | 0 | 0 | 0 | 0
Cn1c(CSCc2ccccc2)nnc1SCC(=O)Nc1ccc(C(=O)O)cc1 | - | - | 0 | -
Cc1cccc(N=Nc2ccc(O)c3ncccc23)c1 | 0 | 0 | 0 | 91
O=C(COc1ccc(Cl)cc1Cl)NCCSc1ccc(Cl)cc1 | 0 | 0 | 9.0 | 0
SMILES | Measles CPE | Yeast lifespan up | RAM inhibit | BB579 growth dn
O=C(N/N=C1\CC2CC=CC12)c1ccc(COc2ccccc2)cc1 (stereo not drawn) | 0 | 0 | 0 | 54
CCCCCNC(=O)CCc1ccccc1 | 53 | - | 0 | 0
CCOC(=O)c1cnc(-n2nc(C)cc2C)nc1NC1CCCCC1 | 0 | 0 | 0 | 97.6
CCn1c(CSc2nc3ccccc3[nH]2)nc2cc(C(=O)O)ccc21 | 0 | 0 | 0 | 0
CC(C)(C)C(=O)[C@H]1[C@H](c2ccccc2)[C@@]2(N=C(c3ccccc3)OC2=O)C2c3ccccc3C=NN21 (stereo partly drawn) | 0 | 0 | 0 | 0
Cc1cc(NCCN2CCOCC2)n2ncc(-c3ccccc3)c2n1 | 0 | 42 | 0 | 0
CC(C)c1ccc(C(=O)NN2C(=O)C3CCCCC3C2=O)cc1 (stereo not drawn) | 0 | 0 | 0 | 0
COc1ccc(CCNC(=O)C(=O)NCc2ccc(C)cc2)cc1OC | 0 | 0 | 0 | 0
CC(=O)Nc1ccc2c(c1)CN(c1cc(C)ccc1C)CO2 | 0 | 0 | 0 | 0
O=[N+]([O-])c1cccc(-c2csc(N/N=C/c3cccc(O)c3)n2)c1 | - | - | 0 | -
COc1cccc2c1C(=O)C=C(C)C2=O | 0 | 0 | 0 | 0
Cc1ccc(C(=O)N2CCN(C3c4cccc5cccc(c45)C3NS(=O)(=O)c3ccccc3)CC2)cc1 (stereo not drawn) | 55.2 | 0 | 0 | 0
CC1CC(C)(C)NC(=S)O1 (stereo not drawn) | - | - | 0 | -
CCN(C(=O)c1ccc2c(Cl)c3c(nc2c1)CCC3)c1cccc(C)c1 | 0 | 39 | 0 | 0
O=c1cc(C(F)(F)F)[nH]c2c(C(F)(F)F)cccc12 | 0 | 0 | 0 | 90
O=C(CC(Nc1cccc(Cl)c1Cl)C(=O)OCC(=O)c1cccs1)c1ccccc1 (stereo not drawn) | 0 | 0 | 9.0 | 0
CC(C)CCNC(=O)CN(Cc1cccs1)C(=O)CCC(=O)Nc1nccs1 | 0 | 0 | 0 | 0
CC(=O)C1=C(O)CCCC1=NCc1nc2ccccc2[nH]1 | - | - | 0 | -
COc1ccc(-c2cc3nc(C)cc(N4CC(C)CC(C)C4)n3n2)cc1 (stereo not drawn) | 0 | - | 0 | 71
O=C(NC(=S)NCCCN1CCOCC1)c1cccc2ccccc12 | - | - | 0 | -
CCn1c(SCC(=O)NNC(=O)c2ccc(OC)cc2)nnc1-c1cccnc1 | - | - | 0 | -
Cc1cc(SCC(=O)c2cccs2)n2nc(C)c(-c3ccccc3)c2n1 | 60 | 0 | 0 | 0
CSc1ccccc1NC(=O)CO/N=C(\C)c1cc2ccccc2o1 | 0 | 0 | 9.2 | 0
COc1cc(OC)c(C(=O)NCCCn2ccnc2)cc1OC | - | - | 0 | -
COc1ccc(OC)c(-c2csc(N(CC3CCCO3)C(=O)C3CCCCC3)n2)c1 (stereo not drawn) | - | - | 0 | -
SMILES | Measles CPE | Yeast lifespan up | RAM inhibit | BB579 growth dn
CCCCCC(=O)N/N=C/c1cccs1 | 0 | 0 | 0 | 0
Cc1cc(C)cc(NC(=O)CSc2ccc(-c3cccs3)nn2)c1 | 41 | 0 | 0 | 0
CCOc1ccc(CCn2c(-c3ccco3)nc3ccccc3c2=O)cc1OCC | 44.3 | 0 | 0 | 0
C/C(=N\OCC(=O)Nc1ccc(F)c(F)c1F)c1cc2ccccc2o1 | 0 | 0 | 0 | 0
Cc1ccc2c(c1)NC(c1cccs1)C1=C(CC(C)(C)CC1=O)N2 (stereo not drawn) | - | - | 0 | -
C[C@]12CC[C@@H]3c4ccc(O)cc4CC[C@H]3[C@@H]1CC[C@@H]2OC(=O)CCC(=O)O | 0 | 57 | 0 | 0
COc1cc(/C=C/C(=O)C2C(=O)C=C(C)OC2=O)cc(OC)c1O (stereo not drawn) | 0 | 64 | 0 | 0
COc1ccc(-c2noc(N(C)CC(=O)Nc3cccc(C(F)(F)F)c3)n2)cc1 | 0 | 0 | 10 | 0
N=C1N(/N=C/c2ccccc2)C(=Nc2ccccc2)C(=S)N1c1ccccc1 | 0 | - | 0 | 0
Cc1ccc(NC(=O)CN(C)C(=O)c2n[nH]c(=O)c3ccccc23)cc1 | - | - | 0 | -
O=C(CCc1ccccc1)n1nc(-c2ccco2)nc1SCc1ccccc1 | 0 | 0 | 0 | 0
Oc1c(Br)cc(Cl)cc1C=Nc1ccc(N2CCOCC2)cc1 | - | - | 0 | -
CN(CC(=O)Nc1ccc(F)c(F)c1F)C(=O)/C=C/c1ccc(Cl)cc1 | 0 | 0 | 0 | 0
C/C(=N/OC(=O)C1CC12CCC2)c1ccc(Br)cc1 (stereo not drawn) | - | - | 0 | -
CCCCn1nc2cc(C(=O)NCc3ccc(C(F)(F)F)cc3C(F)(F)F)ccc2c1OCC | + | 0 | 0 | 0
COC(=O)c1cccc(S(=O)(=O)N(Cc2ccco2)Cc2cc3cc(OC)c(OC)cc3[nH]c2=O)c1 | 0 | 0 | 8.9 | 0
